From ChEMBL document CHEMBL5226313, “Discovery of an Orally Efficacious MYC Inhibitor for Liver Cancer Using a GNMT-Based High-Throughput Screening System and Structure-Activity Relationship Analysis” (J Med Chem, 2021)
The source made the active and inactive calls. The calls are words filed in the database; no cut-off is given here.

Tests used:
[1] = target: T1, Glycine N-methyltransferase (Homo sapiens) (UniProt Q14749); assay: Induction of GNMT in human H7GPL cells assessed as fold increase in promoter-driven luciferase reporter expression at 2.5 uM measured after 24 hrs by luminescence assay relative to control; assay type: cell-based; conditions: filed as activator
T1 sequence (whole entry): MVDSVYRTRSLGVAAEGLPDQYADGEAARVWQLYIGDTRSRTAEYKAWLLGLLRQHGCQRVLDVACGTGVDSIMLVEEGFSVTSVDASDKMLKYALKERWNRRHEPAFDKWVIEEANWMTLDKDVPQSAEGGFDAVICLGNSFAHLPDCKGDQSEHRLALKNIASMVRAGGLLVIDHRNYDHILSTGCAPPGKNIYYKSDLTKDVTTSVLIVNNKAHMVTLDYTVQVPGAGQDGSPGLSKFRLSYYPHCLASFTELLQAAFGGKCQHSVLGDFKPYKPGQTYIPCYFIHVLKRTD
In short: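 H7GPL cells (Huh7 carrying a stable lentiviral GNMT promoter–luciferase reporter, kept in 1 μg/mL puromycin) treated with compound for 24 h, then luciferase measured. Luciferase activity normalised to cell viability and expressed as fold over solvent control; means ± SD, n = 3.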

[2] = target: T1, Glycine N-methyltransferase (Homo sapiens); assay: Induction of GNMT in human H7GPL cells assessed as fold increase in promoter-driven luciferase reporter expression at 10 uM measured after 24 hrs by luminescence assay relative to control; assay type: cell-based; conditions: filed as activator
[3] = Cytotoxicity against human H7GPL cells at 10 uM measured after 72 hrs by MTS assay; assay type: toxicity, cell-based
In short: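 H7GPL-1 cells seeded at 3 × 10³ per well overnight, then exposed to 10 μM compound for 72 h. Medium replaced with MTS/PMS reagent (20:1) and incubated 1.5 h at 37 °C in 5% CO2; absorbance read at 490 nm. Viability expressed relative to control, where 100% means no cytotoxicity.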

HepG2 [4] = assay: Inhibition of MYC mRNA expression in human HepG2 cells at 0.6 to 10 uM incubated for 24 hrs by immunoblot analysis; assay type: functional, cell-based; conditions: dose 0.6-10 µM, in the assay text read “qRT-PCR analysis” for “immunoblot analysis”
In short: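 Huh7 or HepG2 cells treated with the indicated concentrations for 24 h. Myc mRNA measured by qRT-PCR and expressed as fold over solvent control; means ± SD, n = 3.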

Huh-7 [5] = assay: Increase in p21 expression in human Huh-7 cells at 0.6 to 10 uM incubated for 24 hrs by qRT-PCR analysis; conditions: dose 0.6-10 µM
Hep 3B2 = assay: Antiproliferative activity against human Hep3B cells assessed as inhibition of cell growth incubated for 72 hrs by Alamar blue assay; assay type: functional, cell-based; conditions: dose 0.3-80 µM
In short: (§1)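 Cells seeded in 96-well plates and exposed to a range of drug concentrations for 72 h; Alamar Blue added for a further 4 h. Viable cells expressed as percentage of solvent-treated control; means ± SD, n = 3. Cells kept in DMEM with 10% FBS, 2 mM L-glutamine, 0.1 mM non-essential amino acids and antibiotics at 37 °C in humidified CO2.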

[6] = Drug uptake in NOD-SCID mouse assessed as compound level in liver tissue at 25 mg/kg, po treated for 30 days; conditions: in vivo, 720 h
[7] = Toxicity in NOD-SCID mouse assessed as organ morphology at 10 to 25 mg/kg, po treated for 30 days; assay type: organism-based; conditions: in vivo, 720 h, dose 10-25 mg/kg, time 30 day
In short: (§2)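 Huh7 cells (1 × 10⁶) were injected subcutaneously into the right flank of five- to six-week-old female mice. Once tumours were palpable, mice were randomised and dosed orally every day for 30 days at 10 or 25 mpk, with vehicle and sorafenib (25 mpk) groups alongside. Survival, body weight, liver function tests and organ morphology were monitored during treatment.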

Huh-7 [8] = assay: Antiproliferative activity against human Huh-7 cells assessed as inhibition of cell growth incubated for 72 hrs by Alamar blue assay; assay type: functional, cell-based; conditions: dose 0.3-80 µM; in short: as §1
HepG2 [9] = assay: Effect on HDAC2 protein expression in human HepG2 cells at 0.6 to 10 uM incubated for 24 hrs by immunoblot analysis; assay type: functional, cell-based; conditions: dose 0.6-10 µM
In short: (§3)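 Huh7 or HepG2 cells exposed to the indicated concentrations for 24 h. Lysates prepared in RIPA buffer with phosphatase inhibitors (10 mM Na3VO4, 1 mM NaF, 5 mM NaPPi) and protease inhibitor cocktail; protein quantified by Bio-Rad assay. HDAC1 and HDAC2 detected by immunoblot, with GAPDH as loading control.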

Huh-7 [10] = assay: Effect on HDAC1 protein expression in human Huh-7 cells at 0.6 to 10 uM incubated for 24 hrs by immunoblot analysis; assay type: functional, cell-based; conditions: dose 0.6-10 µM; in short: as §3
HepG2 [11] = assay: Effect on HDAC1 protein expression in human HepG2 cells at 0.6 to 10 uM incubated for 24 hrs by immunoblot analysis; assay type: functional, cell-based; conditions: dose 0.6-10 µM; in short: as §3
[12] = Toxicity in NOD-SCID mouse assessed as body weight at 10 to 25 mg/kg, po treated for 30 days; assay type: organism-based; conditions: in vivo, 720 h, dose 10-25 mg/kg, time 30 day; in short: as §2
[13] = Toxicity in NOD-SCID mouse assessed as liver function at 10 to 25 mg/kg, po treated for 30 days; assay type: organism-based; conditions: in vivo, 720 h, dose 10-25 mg/kg, time 30 day; in short: as §2
[14] = Toxicity in NOD-SCID mouse assessed as survival at 10 to 25 mg/kg, po treated for 30 days; assay type: organism-based; conditions: in vivo, 720 h, dose 10-25 mg/kg, time 30 day; in short: as §2
Huh-7 [15] = assay: Inhibition of colony formation in human Huh-7 cells after 10 days by crystal violet staining based assay; assay type: functional, cell-based; conditions: dose 0.6-10 µM, time 10.0 day
In short: (§4)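 Cells seeded at 1 × 10⁴ per well overnight in six-well plates, then exposed to the specified drug concentrations for 10 days at 37 °C in 5% CO2. Surviving colonies stained with crystal violet and counted; means ± SD, n = 3.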

Huh-7 [16] = assay: Antitumor activity against human Huh-7 cells xenografted in mouse tumor model assessed as reduction in tumor volume at 10 to 25 mg/kg, po treated for 30 days; assay type: functional, organism-based; conditions: dose 10-25 mg/kg, time 30.0 day
In short: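 Huh7 xenografts (1 × 10⁶ cells s.c., right flank) in female Balb/c nude mice aged 5–6 weeks. After tumors became palpable, mice were randomised and dosed orally every day at 10 or 25 mpk, or solvent; sorafenib 25 mpk as comparator. Caliper monitoring of tumor growth over about 4 weeks; mean ± SE, n = 6.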

Huh-7 [17] = assay: Effect on HDAC2 protein expression in human Huh-7 cells at 0.6 to 10 uM incubated for 24 hrs by immunoblot analysis; assay type: functional, cell-based; conditions: dose 0.6-10 µM; in short: as §3
HepG2 [18] = assay: Antiproliferative activity against human HepG2 cells assessed as inhibition of cell growth incubated for 72 hrs by Alamar blue assay; assay type: functional, cell-based; conditions: dose 0.3-80 µM; in short: as §1
HepG2 [19] = assay: Inhibition of colony formation in human HepG2 cells after 10 days by crystal violet staining based assay; assay type: functional, cell-based; conditions: dose 0.6-10 µM, time 10.0 day; in short: as §4
Huh-7 [20] = assay: Reduction in MYC protein expression in tumor of mouse xenografted with human Huh-7 cells at 10 to 25 mg/kg, po treated for 30 days; assay type: functional, organism-based; conditions: dose 10-25 mg/kg, time 30.0 day
In short: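 Tumors taken from Huh7 xenografted nude mice dosed orally every day at 10 or 25 mpk. Tumor lysates prepared in RIPA buffer containing phosphatase and protease inhibitors. MYC and GNMT detected by immunoblot with β-actin as loading control; n = 6 mice per group.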

Huh-7 [21] = assay: Antitumor activity against human Huh-7 cells xenografted in mouse tumor model assessed as inhibition of tumor growth at 25 to 300 mg/kg, po treated for 30 days; assay type: functional, organism-based; conditions: dose 25-300 mg/kg, time 30.0 day
In short: (§5)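 Female Balb/c nude mice, 5–6 weeks old, injected subcutaneously in the right flank with 1 × 10⁶ Huh7 cells. Once tumors were palpable, animals were randomised and dosed orally every day for 30 days at 25, 100 or 300 mpk, or vehicle; sorafenib 25 mpk as reference group. Tumors measured by caliper throughout; body weight recorded during treatment.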

Huh-7 [22] = assay: Induction of GNMT mRNA expression in human Huh-7 cells at 2.5 uM measured after 24 hrs by qRT-PCR analysis; assay type: functional, cell-based
In short: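 Huh7 cells exposed to 2.5 μM for 24 h, then RNA harvested. GNMT mRNA quantified by qRT-PCR, normalised to an internal control and expressed as fold over solvent control; means ± SD, n = 3.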

[23] = Toxicity in mouse xenografted with human Huh-7 cells assessed as body weight at 25 to 300 mg/kg, po treated for 30 days; assay type: organism-based; conditions: in vivo, 720 h, dose 25-300 mg/kg, time 30 day; in short: as §5
[24] = target: T1, Glycine N-methyltransferase (Homo sapiens); assay: Induction of GNMT in human H7GPL cells assessed as fold increase in promoter-driven luciferase reporter expression measured after 24 hrs by luminescence assay relative to control; assay type: cell-based; conditions: filed as activator, dose 0.15-10 µM
Huh-7 [25] = assay: Induction of GNMT protein expression in human Huh-7 cells at 2.5 uM measured after 24 hrs; assay type: functional, cell-based

| SMILES | fold change (FC) [1] | fold change (FC) [2] | other results |
| --- | --- | --- | --- |
| C/C(=N\NC(=O)c1ccccc1O)c1ccccn1 | 0.38 | 9.79 | – |
| C/C(=N\NC(=O)c1cc2ccccc2cc1O)c1ccc[nH]1 | 1.22 | 1.04 | – |
| C/C(=N\NC(=O)c1ccc(O)cc1O)c1ccccn1 | 4.88 | 1.5 | – |
| O=C(NN=C(c1ccccn1)c1ccccn1)c1cc2ccccc2cc1O | 7.56 | 5.94 | – |
| C/C(=N\NC(=O)c1cccc(O)c1)c1ccccn1 | 13.3 | 6.66 | – |
| O=C(N/N=C/c1ccco1)c1cc2ccccc2cc1O | 1.22 | 1.04 | – |
| O=C(N/N=C/c1ccccn1)c1cc2ccccc2cc1O | 1.79 | 1.09 | – |
| c1ccc(-n2ncc3c(N4CCC5(CC4)OCCO5)ncnc32)cc1 | – | – | Activity [3]: Non-Toxic |
| C/C(=N\NC(=O)c1cccnc1N)c1ccccn1 | 11.1 | 8.26 | inhibition (HepG2 [4]): Active; Activity (Huh-7 [5]): Active; Activity (Hep 3B2): Dose-Dependent Effect; Drug uptake [6]: Active; Activity [7]: Non-Toxic; Activity (Huh-7 [8]): Dose-Dependent Effect; Activity (HepG2 [9]): inactive; Activity (Huh-7 [10]): inactive; Activity (HepG2 [11]): inactive; Activity [12]: Non-Toxic; Activity [13]: Non-Toxic; Activity [14]: Non-Toxic; inhibition (Huh-7 [15]): Dose-Dependent Effect; inhibition (Huh-7 [16]): Active; Activity (Huh-7 [17]): inactive; Activity (HepG2 [18]): Dose-Dependent Effect; inhibition (HepG2 [19]): Dose-Dependent Effect; Activity (Huh-7 [20]): Active |
| C/C(=N\NC(=O)c1cc2ccccc2cc1O)c1ccco1 | 1.42 | 1.18 | – |
| O=C(N/N=C/c1ccccn1)c1ccccc1O | 1.4 | 0.88 | – |
| Cc1ccc(COc2ccc3ccc(=O)oc3c2)cc1 | – | – | Activity [3]: Non-Toxic |
| COc1ccc(/C(C)=N/NC(=O)c2cc3ccccc3cc2O)cc1 | 1.2 | 0.9 | – |
| C/C(=N\NC(=O)c1cc2ccccc2cc1O)c1ccccn1 | 6.7 | – | inhibition (Huh-7 [21]): Active; Activity [3]: Non-Toxic; Activity (Huh-7 [22]): Active; Activity [23]: Non-Toxic; Activity [24]: Dose-Dependent Effect; Activity (Huh-7 [25]): Active |
| O=C(NN=C(c1ccccn1)c1ccccn1)c1ccccc1O | 4.55 | 5.86 | – |
| C/C(=N\NC(=O)c1cc2ccccc2cc1O)c1ccc2ccccc2n1 | 3.31 | 0.99 | – |
| C/C(=N\NC(=O)c1cc2ccccc2cc1O)c1cccs1 | 1.24 | 1.42 | – |
| O=C(N/N=C/c1cccs1)c1cc2ccccc2cc1O | 0.12 | 1.36 | – |
| C/C(=N\NC(=O)c1cc2ccccc2cc1O)c1ccc([N+](=O)[O-])cc1 | 1.01 | 0.9 | – |
| O=C(N/N=C/c1ccc[nH]1)c1cc2ccccc2cc1O | 1.19 | 1.56 | – |
| O=C(NN=C(c1ccccn1)c1ccccn1)c1ccc(O)cc1O | 4.7 | 1.14 | – |
| C/C(=N\NC(=O)c1cc2ccccc2cc1O)c1cccnc1 | 1.33 | 1.15 | – |
| C/C(=N\NC(=O)c1c(O)cccc1O)c1ccccn1 | 0.61 | 11 | – |
| C/C(=N\NC(=O)c1ccccc1)c1ccccn1 | 0.59 | 6.96 | – |
| c1ccc(OCc2nc3ccccc3s2)cc1 [2-(PHENOXYMETHYL)BENZOTHIAZOLE] | – | – | Activity [3]: Non-Toxic |
| O=C(N/N=C/c1ccc2ccccc2n1)c1cc2ccccc2cc1O | 1.11 | 1.01 | – |
| C/C(=N\NC(=O)c1cc2ccccc2cc1O)c1ccccc1 | 1.16 | 1.37 | – |
| C/C(=N\NC(=O)c1ccccc1N)c1ccccn1 | 0.93 | 11 | – |
| COc1ccccc1C(=O)N/N=C(\C)c1ccccn1 | 1.72 | 1.31 | – |
